Experimental data reported in PubChem BioAssay.
For some assays here: Potency and affinity values are given separately. Activity calls are given as the source filed them.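 How the source made its calls, unless noted: active means calcium signal ratio cut to more than 3 SD under the fully stimulated control mean yet still positive, in both repeats and the primary screen; inactive means the rest.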

Molecular target: Short transient receptor potential channel 4 (Mus musculus) (UniProt Q9QUQ5)
Assay: inhibitors of mouse TRPC4 channel, confirmation, cell-based, second round, Fluo4, HEK293 TRPC4beta/mu-opioid, 1 µM (AID 2637)
Conditions: Fluo4 calcium flux, DAMGO, at 1 µM
Summary of the method: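 Test system: HEK293 stable line co-expressing TRPC4beta and mu-opioid receptor | Probe or stimulus: Sequential submaximal then maximal DAMGO stimulation | Dosing: 1 µM single point | Timing: Fluo4 loading 45 min at room temperature, compound 110 s | Signal: Fluo4 calcium fluorescence, kinetic real-time read after baseline | Controls: ECmax and compound-free wells | Repeats: Duplicates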

Chain of Short transient receptor potential channel 4 (Mus musculus) (Q9QUQ5 whole entry, looked up): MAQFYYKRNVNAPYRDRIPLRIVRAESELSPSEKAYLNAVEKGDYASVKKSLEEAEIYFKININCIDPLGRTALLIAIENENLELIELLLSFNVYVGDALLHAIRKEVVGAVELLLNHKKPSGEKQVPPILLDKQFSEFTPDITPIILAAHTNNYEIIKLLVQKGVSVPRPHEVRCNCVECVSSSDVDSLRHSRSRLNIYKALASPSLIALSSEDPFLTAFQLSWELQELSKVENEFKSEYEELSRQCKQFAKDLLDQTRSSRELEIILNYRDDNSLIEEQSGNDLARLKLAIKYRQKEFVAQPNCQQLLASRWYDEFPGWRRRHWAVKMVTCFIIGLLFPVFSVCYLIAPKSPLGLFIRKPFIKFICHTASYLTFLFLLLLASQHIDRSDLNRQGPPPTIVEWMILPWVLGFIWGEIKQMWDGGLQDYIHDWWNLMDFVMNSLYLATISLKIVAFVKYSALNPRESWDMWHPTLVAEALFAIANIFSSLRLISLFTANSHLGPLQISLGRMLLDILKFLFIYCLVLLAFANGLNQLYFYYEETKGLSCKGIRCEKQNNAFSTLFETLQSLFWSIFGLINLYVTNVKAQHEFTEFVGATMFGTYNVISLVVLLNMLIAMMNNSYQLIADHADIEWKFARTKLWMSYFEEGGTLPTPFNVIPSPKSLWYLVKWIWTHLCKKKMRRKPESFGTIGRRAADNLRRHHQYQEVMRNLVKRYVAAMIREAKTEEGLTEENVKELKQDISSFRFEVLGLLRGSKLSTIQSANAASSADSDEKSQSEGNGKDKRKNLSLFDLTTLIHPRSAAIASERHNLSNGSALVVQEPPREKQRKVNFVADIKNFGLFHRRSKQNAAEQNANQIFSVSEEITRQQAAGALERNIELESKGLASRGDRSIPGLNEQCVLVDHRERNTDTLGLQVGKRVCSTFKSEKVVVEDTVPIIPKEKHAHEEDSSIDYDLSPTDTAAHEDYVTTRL

outcome, inactive:
COc1ccc(C(CCNCc2ccc(N(C)C)cc2)c2ccccc2)cc1 (stereo not given), COc1ccc(C(=O)NNC(=S)NC(=O)c2cccs2)cc1, Cc1cccc(C(=O)NC(=S)NNC(=O)Cc2ccccc2)c1, COc1ccc(CC(=O)NCC(c2ccc(OC)cc2)N(C)C)cc1 (stereo not given), COc1cccc(C(=O)NC2CCCN(C3Cc4ccccc4C3)C2)c1OC (stereo not given), NC(=O)C1CCCN(CCc2ccccc2)C1 (stereo not given), CNC[C@H](Cc1ccccc1)NC[C@@H](Cc1cccc2ccccc12)NCCc1ccc(C)cc1, O=C(CC1C(=O)NCCN1Cc1cccc(Oc2ccccc2)c1)NCCc1ccccn1 (stereo not given), COc1ccccc1/C=C/CN1CCCC(CCC(=O)NCc2ccccc2F)C1 (stereo not given), C=CCn1c(/N=C/c2ccc(N(C)C)cc2)nc2ccccc21, Cc1oc(-c2ccccc2Cl)nc1CS(=O)CC(=O)NCCCN1CC(C)CC(C)C1 (stereo not given), COc1ccc(CN2CCC(N(CCc3ccccc3)Cc3ccccc3)CC2)c(OC)c1, O=C(NC(=S)NNC(=O)c1ccccc1[N+](=O)[O-])c1ccc(Br)cc1, O=C(NC1CCN(Cc2ccccc2)CC1)C12CC3CC(CC(C3)C1)C2, CCCN1CCN(C(=O)Cn2c(=O)oc3cc(S(=O)(=O)NCc4ccccc4)ccc32)CC1, Cn1c2ccccc2c(=O)c2c(=O)n(C3CCCCC3)c(-c3ccco3)nc21, OCCC1CN(Cc2ccccc2-c2ccco2)CCN1Cc1ccccc1 (stereo not given), CCN1CCCC1CNS(=O)(=O)c1c(C)cc(C)cc1C (stereo not given), Cc1ccc(OCC(=O)N(C)CCc2ccccn2)cc1, CC(C)n1cnc2c(N(C)c3ccccc3)nc(N(CCN(C)C)Cc3ccccc3)nc21, CCC(=O)N1CCc2cc(Br)cc(S(=O)(=O)NCCCN(CC)Cc3ccccc3)c21, NCCCNC(=O)c1cc2ccccc2[nH]1, CN(C)C(CNC(=O)Nc1cccc(Cl)c1)c1cccnc1 (stereo not given), CN(C)C(CNC(=O)CCS(=O)(=O)c1ccccc1)c1ccccc1 (stereo not given), COc1c2c(cc3c1C(CC(O)Cc1ccccc1)N(C)CC3)OCO2 (stereo not given), CC1CN(C)C(C)c2c1oc1ccc(N)cc21 (stereo not given), CN(C)c1ccc(C(CNC(=O)Cc2cccc3ccccc23)N(C)C)cc1 (stereo not given), Cc1cc(C)cc(NC(=S)N2CCN(c3ncc(C(F)(F)F)cc3Cl)CC2)c1, COC(=O)C1CCN(Cc2cn(-c3ccccc3)nc2-c2ccc3c(c2)OCO3)CC1, Cc1cccc(OCCOCCN2CCNCC2)c1C, O=C1/C(=C\c2cc([N+](=O)[O-])ccc2O)SC(=S)N1Cc1ccc(Cl)cc1, CCn1c(N2CCN(S(=O)(=O)CC)CC2)nc2ccccc21, COc1ccc(CSCCN)cc1Cl, O=C1S/C(=C\c2ccc(N3CCOCC3)o2)C(=O)N1Cc1c(F)cccc1Cl, CC(C)(C)[C@H]1C=C(C(=O)NCc2ccccc2)O[C@@H](OCc2ccc(CO)cc2)C1, Nc1c(C(=O)c2ccccc2)sc2nsc(SCCN3CCCC3)c12, O=C(CC(=O)c1c(F)cccc1Cl)c1ccccc1O, Cc1ccccc1Cn1c(CN2CCc3ccccc3C2)nc2c1c(=O)n(C)c(=O)n2C, Cc1csc2c(N3CCN(C(=O)Nc4ccc(OC(F)(F)F)cc4)CC3)ncnc12, O=S(=O)(NCCc1csc(-c2ccccc2)n1)c1cccnc1

Molecular target: Short transient receptor potential channel 4 (Mus musculus) (UniProt Q9QUQ5)
Assay: TRPC4 positive allosteric modulators, dose response, cell-based, HEK293 TRPC4/mu-opioid, Fluo-4 calcium, EC20 DAMGO (AID 434941;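 active means earlier screen potentiator hit that boosts the TRPC4 ion channel at some dose, with a dose response; inactive means no potentiation, no dose response, or not a prior hit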;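 further: calcium entry triggered by an EC20 dose of DAMGO at the co-expressed mu-opioid receptor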)
Conditions: HEK293 TRPC4/mu-opioid cells, Fluo-4 calcium fluorescence; series mostly up to 20 µM

outcome, inactive:
COc1ccc(C(CCNCc2ccc(N(C)C)cc2)c2ccccc2)cc1 (stereo not given), COc1ccc(C(=O)NNC(=S)NC(=O)c2cccs2)cc1, Cc1cccc(C(=O)NC(=S)NNC(=O)Cc2ccccc2)c1, COc1ccc(CC(=O)NCC(c2ccc(OC)cc2)N(C)C)cc1 (stereo not given), COc1cccc(C(=O)NC2CCCN(C3Cc4ccccc4C3)C2)c1OC (stereo not given), NC(=O)C1CCCN(CCc2ccccc2)C1 (stereo not given), CNC[C@H](Cc1ccccc1)NC[C@@H](Cc1cccc2ccccc12)NCCc1ccc(C)cc1, O=C(CC1C(=O)NCCN1Cc1cccc(Oc2ccccc2)c1)NCCc1ccccn1 (stereo not given), COc1ccccc1/C=C/CN1CCCC(CCC(=O)NCc2ccccc2F)C1 (stereo not given), C=CCn1c(/N=C/c2ccc(N(C)C)cc2)nc2ccccc21, Cc1oc(-c2ccccc2Cl)nc1CS(=O)CC(=O)NCCCN1CC(C)CC(C)C1 (stereo not given), COc1ccc(CN2CCC(N(CCc3ccccc3)Cc3ccccc3)CC2)c(OC)c1, O=C(NC(=S)NNC(=O)c1ccccc1[N+](=O)[O-])c1ccc(Br)cc1, O=C(NC1CCN(Cc2ccccc2)CC1)C12CC3CC(CC(C3)C1)C2, CCCN1CCN(C(=O)Cn2c(=O)oc3cc(S(=O)(=O)NCc4ccccc4)ccc32)CC1, Cn1c2ccccc2c(=O)c2c(=O)n(C3CCCCC3)c(-c3ccco3)nc21, OCCC1CN(Cc2ccccc2-c2ccco2)CCN1Cc1ccccc1 (stereo not given), CCN1CCCC1CNS(=O)(=O)c1c(C)cc(C)cc1C (stereo not given), Cc1ccc(OCC(=O)N(C)CCc2ccccn2)cc1, CC(C)n1cnc2c(N(C)c3ccccc3)nc(N(CCN(C)C)Cc3ccccc3)nc21, CCC(=O)N1CCc2cc(Br)cc(S(=O)(=O)NCCCN(CC)Cc3ccccc3)c21, NCCCNC(=O)c1cc2ccccc2[nH]1, CN(C)C(CNC(=O)Nc1cccc(Cl)c1)c1cccnc1 (stereo not given), CN(C)C(CNC(=O)CCS(=O)(=O)c1ccccc1)c1ccccc1 (stereo not given), COc1c2c(cc3c1C(CC(O)Cc1ccccc1)N(C)CC3)OCO2 (stereo not given), CC1CN(C)C(C)c2c1oc1ccc(N)cc21 (stereo not given), CN(C)c1ccc(C(CNC(=O)Cc2cccc3ccccc23)N(C)C)cc1 (stereo not given), Cc1cc(C)cc(NC(=S)N2CCN(c3ncc(C(F)(F)F)cc3Cl)CC2)c1, COC(=O)C1CCN(Cc2cn(-c3ccccc3)nc2-c2ccc3c(c2)OCO3)CC1, Cc1cccc(OCCOCCN2CCNCC2)c1C, O=C1/C(=C\c2cc([N+](=O)[O-])ccc2O)SC(=S)N1Cc1ccc(Cl)cc1, CCn1c(N2CCN(S(=O)(=O)CC)CC2)nc2ccccc21, COc1ccc(CSCCN)cc1Cl, O=C1S/C(=C\c2ccc(N3CCOCC3)o2)C(=O)N1Cc1c(F)cccc1Cl, CC(C)(C)[C@H]1C=C(C(=O)NCc2ccccc2)O[C@@H](OCc2ccc(CO)cc2)C1, Nc1c(C(=O)c2ccccc2)sc2nsc(SCCN3CCCC3)c12, O=C(CC(=O)c1c(F)cccc1Cl)c1ccccc1O, Cc1ccccc1Cn1c(CN2CCc3ccccc3C2)nc2c1c(=O)n(C)c(=O)n2C, Cc1csc2c(N3CCN(C(=O)Nc4ccc(OC(F)(F)F)cc4)CC3)ncnc12, O=S(=O)(NCCc1csc(-c2ccccc2)n1)c1cccnc1
